Screens deposited in PubChem by The Scripps Research Institute Molecular Screening Center.
The list is not random: actives were taken first. Their share in the collection is about 2.9%.
M1 ag parental = counter-screen for M1 agonists: effect in parental CHO-K1 cells; activation, % at 3 µM; Fluo-8 calcium fluorescence; scaled to maximal ATP response, vehicle zero; AID 602248, 2012; hit rate 0.48% among 360,000; in the data active means activation above about 15%;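 further: untransfected CHO-K1 host cells lacking M1 receptor as counterscreen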
CHO parental Ca = ATP-evoked calcium signal inhibitors, parental CHO, primary screen, counter-screen for OX1R antagonist project, cell-based, fluorescence, Fluo-8 calcium dye; hit rate 0.63% among 330,000; inhibition, % at 5.6 µM; parental CHO-K1, ATP-induced calcium, Fluo-8 fluorescence; AID 463079, 2010;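 active means inhibition above that plate's mean sample inhibition plus 3 SD, cut at about 26% in these data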
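Material: Parental CHO cells | Reagent: ATP | Compound dosing: Single nominal dose of 5.6 µM per compound | Detection: Intracellular calcium via Fluo-8 no-wash fluorescent dye | Read-out: % inhibition of ATP-induced calcium mobilization | Benchmarks: Low control ATP plus DMSO, high control DMSO only | Replicates: Singlicate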
CHO-K1 Ca antag = M1 antagonist counterscreen hit in parental CHO-K1 cells | AID 602250 | hit rate 0.6% among 360,000 | inhibition, % at 3 µM | ATP-induced calcium, Fluo-8 fluorescence;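 active means inhibition above a per-plate cutoff, the plate's mean sample inhibition plus 3 SD, cut at about 24% in these data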
CHO-K1 Ca PAM = nonselective calcium activators in parental CHO-K1 cells, primary screen, counter-screen for M1 PAM project, cell-based, Fluo-8 calcium fluorescence, full deck, 1536-well | hit rate 0.02% among 360,000 | AID 602247, 2012 | ATP EC20; 0% at ATP EC20, 100% at ATP max | activation, % at 3 µM;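 active means activation above the run cutoff, the mean activation of all test compounds plus 3 SD, cut at about 40% in these data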;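 further: peak over basal fluorescence ratio in a 140 s read after ATP addition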
OX1R antag-1 = antagonists of human orexin 1 receptor (OX1R) | Orexin/Hypocretin receptor type 1 (Homo sapiens), O43613 | OX1R-expressing cells, FRET antagonist read-out | inhibition, % at 6.6 µM | hit rate 1.8% among 330,000; in the data active means inhibition mostly above about 38%, no sharp cut-off; inactive means mostly below about 40%
Target sequence (O43613 whole entry, looked up): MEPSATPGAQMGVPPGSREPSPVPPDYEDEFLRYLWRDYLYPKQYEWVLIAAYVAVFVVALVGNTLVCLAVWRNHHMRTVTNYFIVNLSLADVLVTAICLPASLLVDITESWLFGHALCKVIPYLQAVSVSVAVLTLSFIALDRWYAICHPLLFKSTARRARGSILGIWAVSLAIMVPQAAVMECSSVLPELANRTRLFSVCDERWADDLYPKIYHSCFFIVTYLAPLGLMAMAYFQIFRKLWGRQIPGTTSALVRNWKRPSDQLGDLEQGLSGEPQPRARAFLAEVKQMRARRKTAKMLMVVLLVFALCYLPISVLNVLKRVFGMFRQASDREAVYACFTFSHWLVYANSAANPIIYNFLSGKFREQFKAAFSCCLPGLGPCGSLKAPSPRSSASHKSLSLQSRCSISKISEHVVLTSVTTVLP
OX1R antag-2 = OX1R (HCRTR1) antagonists, primary screen, fluorescence, CHO/OX1R cells, Fluo-8 calcium, orexin A. Orexin/Hypocretin receptor type 1 (Homo sapiens), O43613. Fluo-8 calcium fluorescence. inhibition, % at 5 µM. hit rate 0.43% among 330,000. AID 434989, 2010;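 active means inhibition above its plate's threshold, mean inhibition of all tested compounds on the plate plus 3 SD, cut at about 37% in these data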
A number is an active result; 0 = inactive; - = no result shown.

SMILES	M1 ag parental	CHO parental Ca	CHO-K1 Ca antag	CHO-K1 Ca PAM	OX1R antag-1	OX1R antag-2
COc1ccc(CNCCc2ccc(Cl)cc2)cc1OCc1ccccc1	0	41.8	0	0	0	0
CCCCc1n[nH]c2c1/C(=N/OCC)CC(C)(C)C2	0	0	0	0	0	0
COc1ccc(NC(=O)c2cccc(N3C(=O)C4C5C=CC(C6CC56)C4C3=O)c2)cc1 (stereo unspecified)	15.4	0	0	0	0	0
O=C1c2ccccc2C(c2nnnn2-c2ccc3c(c2)OCCO3)N1Cc1ccccc1 (stereo unspecified)	0	-	0	0	-	-
O=C(O)CC(C(=O)OC1CCCCC1)N1CCOCC1 (stereo unspecified)	0	0	31	0	0	0
COC(=O)[C@]1(Sc2ccc(OC)cc2)CC(=O)N[C@@H]1c1ccccc1	0	-	0	0	-	-
Cc1ccc(N2C(=O)c3cccc4c([N+](=O)[O-])ccc(c34)C2=O)c2cccnc12	0	0	0	0	0	0
Cc1ccc2c(CSc3nnc(C4CC4)n3N)cc(=O)oc2c1	0	0	0	0	0	0
CCCCCCCCC[n+]1cccc2c3ccccc3ccc21	0	85.8	0	0	0	93.7
CC1CCC2(CC1)NC(=O)N(CC(=O)c1ccc(CNC(=O)C(C)(C)C)s1)C2=O (stereo unspecified)	0	0	0	0	35	0
CC(C)c1ccc(S(=O)(=O)Nc2ccc(SC(F)F)cc2)cc1	0	42	0	0	0	0
Cc1cc(-c2cccc([N+](=O)[O-])c2)nc2ccccc12	0	0	0	0	68.6	0
O=C(Nc1ccccc1O)c1ccc([N+](=O)[O-])cc1	0	0	0	0	33.3	0
CCCC(=O)Nc1ccc(C(=O)Nc2cc(C(F)(F)F)ccc2Cl)cc1	0	69	0	0	0	0
NC(=O)[C@@H]1CCCN1C(=O)c1ccc2nc(Cc3ccccc3F)oc2c1	0	0	0	0	0	0
COc1ccc(CNC(=O)c2cc(-c3ccncc3)nc3c(C)cc(C)cc23)cc1OC	0	0	0	0	48	0
O=[N+]([O-])c1ccc(CSc2nc3ccccc3o2)cc1	0	0	0	0	0	0
Cc1csc(NC(=O)CCCC(=O)O)c1-c1nc2ccccc2s1	0	0	0	0	0	0
Cc1cccc(C(=O)Nc2nsc(N)n2)c1	0	0	0	0	0	0
CCN(CC(=O)Nc1ccc2c(c1)OCCO2)C(=O)/C=C/c1ccc([N+](=O)[O-])cc1	0	0	0	0	0	0
CCn1c(=O)c2ccccc2n(Cc2cccc(C)c2)c1=O	0	0	27	0	0	0
COC(=O)c1ccc(OC)c(CSc2nnc(COc3ccc(Cl)cc3)o2)c1	0	0	24	0	0	0
C/C(=N\NC(=O)c1nnn(-c2nonc2N)c1CN(C)c1ccccc1)c1cccc(O)c1	0	0	0	0	49	0
COCc1ccc(C(=O)NCC2(N3CCCCC3)CCCCC2)cc1	15.6	0	0	0	0	0
Cc1ccc(S(=O)(=O)Nc2ccc3c(c2)n(C)c(=O)n3C)c(C)c1	0	0	0	0	0	0
SMILES	M1 ag parental	CHO parental Ca	CHO-K1 Ca antag	CHO-K1 Ca PAM	OX1R antag-1	OX1R antag-2
O=C(COc1ccc(F)cc1)Nc1c(C(=O)N2CCC(N3CCCCC3)CC2)oc2ccccc12	0	0	0	0	0	0
COc1ccc(N=Cc2c(O)cc(C)oc2=O)cc1	16	0	0	0	0	0
c1ccc(-c2ccc(C3CCCN3)cc2)cc1 (stereo unspecified)	0	0	0	0	0	0
Nn1c(SCC(=O)N2CCCC2)nnc1-c1cccs1	0	-	27	0	-	-
O=C1C2C3C=CC(C3)C2C(=O)N1c1ccc(N2CCN(c3ccccn3)CC2)c([N+](=O)[O-])c1 (stereo unspecified)	0	63.2	0	0	0	0
O=C(Nc1cccc(S(=O)(=O)C(F)(F)F)c1)[C@H]1C[C@H](O)[C@@H](CO)O1	0	-	0	0	-	-
O=C(CSc1nc2ccccc2c(=O)n1-c1ccccc1)N1CCC1	0	0	0	0	0	0
CC(C)c1ccc(NS(=O)(=O)c2ccc(-n3cccn3)cc2)cc1	0	0	0	0	0	0
COc1cc(NC(=O)c2ccccc2-c2ccccc2)cc(OC)c1	0	0	0	0	57	0
O=C(Nc1ccc(Cl)cc1)N1CCCN(c2ccc(C(F)(F)F)cc2[N+](=O)[O-])CC1	0	0	0	0	0	57.2
Nc1ncnc(Nc2ccccn2)c1[N+](=O)[O-]	0	0	0	0	64.2	0
O=C(COC(=O)c1ccccc1O)Nc1ccc2ccccc2c1	0	0	0	0	0	0
O=C(CNC(=O)c1ccco1)N=Nc1c(O)[nH]c2ccc([N+](=O)[O-])cc12	0	0	0	0	63	0
COc1ccc(-c2csc(NC(=O)C3CCN(c4ncnc5sc(C)c(C)c45)CC3)n2)cc1OC	0	75	0	0	76	45
CCN(CC(=O)Nc1c(F)cccc1F)C(=O)Cc1ccc(S(=O)(=O)N2CCOCC2)s1	0	-	0	0	-	-
COc1ccc(CN2CCC(N(CCc3ccccc3)Cc3ccccc3)CC2)c(OC)c1	0	0	0	0	0	0
O=C(/C=C/c1ccco1)NCC(=O)N/N=C/c1ccc([N+](=O)[O-])cc1	0	0	0	0	0	0
COc1ccc(OC)c(NC(=O)CCNC(=O)N2CC(=O)Nc3ccccc32)c1	0	-	0	0	-	-
S=c1nc2[nH]c3ccccc3c2n[nH]1	0	-	0	0	-	-
COc1ccccc1N(CC(=O)NCCSc1ccccn1)S(=O)(=O)c1ccccc1	0	0	0	0	51.1	0
O=C1c2cccc3c(Cl)ccc(c23)C(=O)N1O	0	0	0	0	52	53
CCc1cccc(NC(=O)COC(=O)c2cc([N+](=O)[O-])ccc2N2CCOCC2)c1	0	0	0	0	0	0
CC(C)NC(=O)c1ccc2sc([C@H]3C[C@H](O)[C@@H](CO)O3)nc2c1	0	-	0	0	-	-
CCOC(=O)C1CCCN(c2c(C(=O)c3ccccc3)cnc3ccc(OC)cc23)C1 (stereo unspecified)	0	0	0	61.4	0	0
CC(C)CNC(=O)CSc1nc(-c2cccs2)cc(C(F)(F)F)n1	0	0	23.9	0	0	0
